From ChEMBL document CHEMBL4699650, “SAR Investigation and Discovery of Water-Soluble 1-Methyl-1,4-dihydroindeno[1,2-c]pyrazoles as Potent Tubulin Polymerization Inhibitors” (J Med Chem, 2020) come the findings set out here.

SMILES strings stand for the structures.

Series [1] deals with HCT-116. Put plainly: Antiproliferation activity against human HCT116 cells assessed as cell growth inhibition measured after 72 hrs by MTT assay. The format is functional. Summed up: (§1)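 Cells grown in RPMI-1640 with 10% FBS at 37 °C, 5% CO2, seeded at 4−7 × 10³ cells/well and left to adhere overnight. Exposed to a range of concentrations for 72 h, then MTT (2.5 mg/mL stock) added for 4 h. Formazan dissolved in DMSO and absorbance read at 570 nm. GI50 taken as the concentration giving 50% growth inhibition, reported as mean ± SD of at least three independent experiments.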

Series [2] can be described thus: Cytotoxicity against human L02 cells assessed as assessed as cell growth inhibition measured after 72 hrs by MTT assay. Format: cell-based. Summed up:
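LO2 normal liver cells cultured in RPMI-1640/10% FBS at 37 °C, 5% CO2 and seeded at 4−7 × 10³ cells/well. Graded concentrations applied for 72 h, then MTT readout at 570 nm. GI50 is the concentration giving 50% growth inhibition, mean ± SD of at least three independent experiments.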

Series [3] is described as follows: Antiproliferation activity against human A549/Taxol cells assessed as cell growth inhibition measured after 72 hrs by MTT assay. Format: functional. An outline of the steps:
as §1

For series [4], the system named is HepG2. Put plainly: Induction of cell cycle arrest in human HepG2 cells assessed as accumulation in S phase at 10 nM incubated for 24 hrs by propidium iodide staining based flow cytometry (reference value: 26.65%). Format: functional.
The test system of series [5] is HepG2. The experiment in a line: Induction of apoptosis in human HepG2 cells assessed as late apoptotic cells at 5 nM incubated for 12 hrs by Annexin V-PE and 7-AAD staining based flow cytometry (reference value: 2.79%). Format: functional. Summed up: (§2)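 HepG2 cells seeded at 3 × 10⁵ cells/well, adhered overnight, exposed at 5, 10 or 20 nM for 12 or 24 h. Harvested into Annexin V binding buffer and stained with annexin V-PE and 7-AAD for 15 min at room temperature in the dark, then analysed by flow cytometry. Gates: live (−/−), early apoptotic (+/−), late apoptotic (+/+), necrotic (−/+).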

In series [6] the test system is HepG2. The experiment in a line: Induction of apoptosis in human HepG2 cells assessed as necrotic cells at 10 nM incubated for 12 hrs by Annexin V-PE and 7-AAD staining based flow cytometry (reference value: 0.55 %). The format is functional. Summed up:
as §2

The subject of series [7] is HepG2. Put plainly: Induction of apoptosis in human HepG2 cells assessed as live cells at 10 nM incubated for 12 hrs by Annexin V-PE and 7-AAD staining based flow cytometry (reference value: 92.1%). The format is functional. An outline of the steps: as §2
For series [8], the system named is HepG2. Put plainly: Induction of apoptosis in human HepG2 cells assessed as late apoptotic cells at 20 nM incubated for 12 hrs by Annexin V-PE and 7-AAD staining based flow cytometry (reference value: 2.79%). Format: functional. An outline of the steps: as §2
Series [9] relates to HepG2. Put plainly: Induction of apoptosis in human HepG2 cells assessed as late apoptotic cells at 5 nM incubated for 24 hrs by Annexin V-PE and 7-AAD staining based flow cytometry (reference value: 2.33 %). Format: functional. An outline of the steps: as §2
The test system of series [10] is HepG2. Put plainly: Induction of apoptosis in human HepG2 cells assessed as live cells at 5 nM incubated for 24 hrs by Annexin V-PE and 7-AAD staining based flow cytometry (reference value: 93.2%). The format is functional. An outline of the steps:
as §2

For series [11], the system named is HepG2. Put plainly: Induction of apoptosis in human HepG2 cells assessed as late apoptotic cells at 10 nM incubated for 24 hrs by Annexin V-PE and 7-AAD staining based flow cytometry (reference value: 2.33 %). Format: functional. An outline of the steps: as §2
Series [12] relates to HepG2. Put plainly: Induction of apoptosis in human HepG2 cells assessed as early apoptotic cells at 10 nM incubated for 24 hrs by Annexin V-PE and 7-AAD staining based flow cytometry (reference value: 4.16 %). The format is functional. An outline of the steps: as §2
Series [13] concerns HepG2. Put plainly: Induction of apoptosis in human HepG2 cells assessed as live cells at 20 nM incubated for 24 hrs by Annexin V-PE and 7-AAD staining based flow cytometry (reference value: 93.2%). The format is functional. An outline of the steps:
as §2

Series [14] deals with HepG2. The experiment in a line: Inhibition of cell migration in human HepG2 cells at 10 nM measured after 24 hrs by inverted light microscopy method based wound healing assay relative to control. The format is functional. An outline of the steps:
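Confluent HepG2 monolayer (seeded 3 × 10⁵ cells/well) scratched with a pipette tip and washed with PBS. Incubated in serum-free DMEM with compound at 2.5, 5 or 10 nM for 24 h; CA-4 run in parallel, DMSO as vehicle. Wound imaged at 0 and 24 h by inverted microscope and compared with control.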

Series [15] can be described thus: Lipophilicity, log P of the compound in DMSO and n-octanol at pH 7.4 incubated for 10 hrs under stirred condition by HPLC analysis. The format is physicochemical. The following applies: n-octanol / aqueous phase pH 7.4, pH 7.4. An outline of the steps:
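Partition between n-octanol and water: mixture stirred at room temperature for 10 h, then left at 4 °C overnight. Each phase analysed separately by HPLC on a C18 column. Log P taken from the ratio of peak areas in n-octanol and water.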

A short description of series [16]: Toxicity in Balb/c nude mouse xenografted with human HepG2 cells assessed as change in body weight at 25 mg/kg, po qd administered for 21 days measured at 3 days interval during compound dosing (reference value: - 17.2 % ). The format is organism-based. The following applies: in vivo, 504 h, time 21 day. An outline of the steps:
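Nude mice received 200 μL PBS with HepG2 cells (1 × 10⁷ cells/mL) subcutaneously in the right armpit. At 90 mm³ tumour volume, randomized to 5 per group. Dosed 25 mg/kg as a 2.5 mg/mL distilled-water solution, intragastric once daily for 21 days; distilled water as vehicle. Body weight recorded every 3 days; change given as initial vs end weight.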

Series [17] is described as follows: Toxicity in Balb/c nude mouse xenografted with human HepG2 cells assessed as change in body weight at 5 mg/kg, iv administered every 2 days for 21 days (reference value: 7.8 % ). The following applies: in vivo, 504 h, time 21 day. Format: organism-based.
A short description of series [18]: Toxicity in Balb/c nude mouse xenografted with human HepG2 cells assessed as change in body weight at 10 mg/kg, iv administered every 2 days for 21 days (reference value: 7.8 % ). The format is organism-based. The settings on record: in vivo, 504 h, time 21 day.
The subject of series [19] is HepG2. Put plainly: Antitumor activity against human HepG2 cells xenografted in Balb/c nude mouse assessed as reduction in tumor volume at 5 mg/kg, iv administered every 2 days for 21 days and measured at 3 days interval during compound dosing. Format: functional. Further details: scale not given: the % may be the effect or the level left. The following applies: time 21 day. Summed up: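 Nude mice received 200 μL PBS containing HepG2 at 1 × 10⁷ cells/mL subcutaneously in the right armpit. Randomised at 90 mm³ tumour volume, five per group. Compound given iv as a 2.0 mg/mL solution in distilled water, 5 or 10 mg/kg every two days for 21 days, with a water vehicle group. Tumour volume (L × W²/2) and body weight recorded every 3 days. Inhibition = (1 − RTV treated/RTV vehicle) × 100%.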

Regarding `CCOc1cccc(Nc2nn(C)c3c2Cc2cc(OCC)c(OCCCN)cc2-3)c1`, the GI50 in [1] was found to be 0.0024 µM; in series [3], 0.0147 µM. In series [2], the GI50 at 72 h was found to be 0.284 µM. Also, the Activity was 26.85% in [4]; 3.53% in [5]; 0.92% in [6]; 85.2% in series [7]; 6.42% in series [8]; 4.33% in [9]. Moreover, the Activity in series [10] is 85.6%; in [11], 7.19%; in [12], 16.7%; in [13], 50.2%; in [16], -18.5%; in [17] it was 8.4%. The Activity in series [18] came out at 6.9%; in series [19] it was 54%. The same compound had an inhibition at 0.01 µM in series [14] of 58%. Besides, the logD at 10 h in series [15] came out at 1.7.
